# Reference: ChEMBL document CHEMBL1121366, “Synthesis and immunological activity of 5,6,6a,8,9,11a-hexahydronaphth[1',2':4,5]imidazo[2,1-b]thiazoles and 5,6,6a,9,10,11a-hexahydroanaphth[2',1':4,5]imidazo[2,1-b]thiazoles” (J Med Chem, 1980)
# Columns and labels:
# Mus musculus [1] = experiment: Tested for increase in foot-pad thickness (mm) by its effect on cellular immune response in mice against sheep red blood cells by DHR method in experiment 12 at dose 12 mg/kg; type: functional
# How it was run: (§1)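 Delayed-type hypersensitivity was run in male CDF1 (Balb/c × DBA/2Cr) mice, 8-10 weeks old, groups of four. Mice were sensitized with 1 × 10^8 SRBC in PBS into one hind footpad, with sc inguinal dosing in saline or in 1% Me2SO-saline. Four days later the opposite footpad was challenged with 1 × 10^8 SRBC. The read-out was the gauge-measured increase in thickness from just before to 24 h after challenge, as mean ± SE (n = 4).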
# Mus musculus [2] = experiment: Effect on humoral immune response in mice against sheep red blood cells by the plaque-forming cell (PFC/10e6 spleen cells) method in experiment 3 at dose 12 mg/kg; type: functional
# How it was run: (§2)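 Male ICR mice, 8-10 weeks old, groups of four, were immunized iv with 1 × 10^8 SRBC in PBS. After 24 h they received a single sc inguinal dose in saline, or as a suspension in saline with 1% Me2SO. Splenic hemolytic plaque-forming cells were counted 4 days later by Cunningham's method. Values are the mean of four ± SE, with a paired t test against the control.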
# Mus musculus [3] = experiment: Effect on humoral immune response in mice against sheep red blood cells by the plaque-forming cell (PFC/10e6 spleen cells) method in experiment 3 at dose 3 mg/kg; type: functional; how it was run: as §2
# Mus musculus [4] = experiment: Tested for increase in foot-pad thickness (mm) by its effect on cellular immune response in mice against sheep red blood cells by the DHR method in experiment 12 at dose 3 mg/kg; type: functional; how it was run: as §1
# Mus musculus [5] = experiment: Tested for increase in foot-pad thickness (mm) by its effect on cellular immune response in mice against sheep red blood cells by DHR method in experiment 14 at dose 12 mg/kg; type: functional; how it was run: as §1
# Mus musculus [6] = experiment: Effect on humoral immune response in mice against sheep red blood cells by the plaque-forming cell (PFC/10e6 spleen cells) method in experiment 5 at dose 12 mg/kg; type: functional
# How it was run: (§3)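 Male CDF1 (Balb/c × DBA/2Cr) mice, 8-10 weeks old, groups of four, were immunized iv with 1 × 10^8 SRBC in PBS. After 24 h they received a single sc inguinal dose in saline, or as a suspension in saline with 1% Me2SO. Spleens were taken 4 days later and hemolytic plaque-forming cells counted by Cunningham's method. Values are the mean of four mice ± SE, with a paired Student's t test against the control.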
# Mus musculus [7] = experiment: Tested for increase in foot-pad thickness (mm) by its effect on cellular immune response in mice against sheep red blood cells by the DHR method in experiment 14 at dose 3 mg/kg; type: functional; how it was run: as §1
# Mus musculus [8] = experiment: Effect on humoral immune response in mice against sheep red blood cells by the plaque-forming cell (PFC/10e6 spleen cells) method in experiment 5 at dose 3 mg/kg; type: functional; how it was run: as §3
# Mus musculus [9] = experiment: Tested for increase in foot-pad thickness (mm) by its effect on cellular immune response in mice against sheep red blood cells by DHR method in experiment 16 at dose 12 mg/kg; type: functional
# How it was run: (§4)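 Male mice, 8–10 weeks old, ICR strain. Groups of four were sensitized with 1 × 10^8 SRBC in PBS into one hind footpad, with compound given sc in the inguinal region in saline or saline/1% Me2SO. Four days later, 1 × 10^8 SRBC were injected into the other hind footpad. Foot thickness was measured with a dial gauge just before and 24 h after this challenge, and the increase was taken as the difference. Values are the mean of four mice ± SE.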
# Mus musculus [10] = experiment: (§5) Acute lethal dose was determined in mice upon subcutaneous administration; type: ADME, organism-based; settings: in vivo, sc
# How it was run: (§6)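 Male mice, 8–10 weeks old, CDF1 (Balb/c × DBA/2Cr). Groups of six dosed once, either iv or sc. Three to five dose levels were chosen from 400, 300, 150, 80, 40, 20 and 10 mg/kg. LD50 was calculated by the Litchfield–Wilcoxon method. Vehicle was saline or saline with 1% Me2SO, depending on compound.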
# Mus musculus [11] = experiment: (§7) Acute lethal dose was determined in mice upon intravenous administration; type: ADME, organism-based; settings: in vivo; how it was run: as §6
# Mus musculus [12] = experiment: Tested for increase in foot-pad thickness (mm) by its effect on cellular immune response in mice against sheep red blood cells by DHR method in experiment 11 at dose 12 mg/kg; type: functional
# How it was run: (§8)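 Male ICR mice, 8-10 weeks old, groups of four, were sensitized with 1 × 10^8 SRBC in PBS into one hind footpad and dosed sc in the inguinal region, in saline or in saline with 1% Me2SO. Four days later the other footpad was challenged with 1 × 10^8 SRBC. Foot thickness was gauged just before and 24 h after challenge, and the increase was reported as mean of four ± SE.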
# Mus musculus [13] = experiment: Effect on humoral immune response in mice against sheep red blood cells by the plaque-forming cell (PFC/10e 6 spleen cells) method in experiment 2 at dose 12 mg/kg; type: functional; how it was run: as §2
# Mus musculus [14] = experiment: Tested for the immunological activity by its effect on humoral immune response in mice against sheep red blood cells (SRBC) by the plaque-forming cell (PFC/10e 6 spleen cells) method in experiment 7 at dose 3 mg/kg; type: functional; how it was run: as §3
# Mus musculus [15] = experiment: Effect on humoral immune response in mice against sheep red blood cells by the plaque-forming cell (PFC/10e 6 spleen cells) method in experiment 2 at dose 3 mg/kg; type: functional; how it was run: as §2
# Mus musculus [16] = experiment: Tested increase in foot-pad thickness (mm) by its effect on cellular immune response in mice against sheep red blood cells by the DHR method in experiment 16 at dose 3 mg/kg; type: functional
# How it was run: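 Male ICR mice, 8–10 weeks old, groups of four. Sensitized with SRBC (1 × 10^8) in PBS injected into one hind footpad; compound given sc in the inguinal region in saline or in saline with 1% Me2SO. Four days later the other hind footpad was challenged with SRBC (1 × 10^8). Dial gauge read just before and 24 h after challenge. Value is the mean increase ± SE.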
# Mus musculus [17] = experiment: Tested for the immunological activity by its effect on humoral immune response in mice against sheep red blood cells (SRBC) by the plaque-forming cell (PFC/10e 6 spleen cells) method in experiment 7 at dose 12 mg/kg; type: functional; how it was run: as §3
# Mus musculus [18] = experiment: Tested for increase in foot-pad thickness (mm) by its effect on cellular immune response in mice against sheep red blood cells by the DHR method in experiment 10 at dose 3 mg/kg; type: functional; how it was run: as §8
# Mus musculus [19] = experiment: Effect on humoral immune response in mice against sheep red blood cells by the plaque-forming cell (PFC/10e 6 spleen cells) method in experiment 1 at dose 3 mg/kg; type: functional; how it was run: as §3
# Mus musculus [20] = experiment: Tested for increase in foot-pad thickness (mm) by its effect on cellular immune response in mice against sheep red blood cells by DHR method in experiment 10 at dose 12 mg/kg; type: functional; how it was run: as §8
# Mus musculus [21] = experiment: Effect on humoral immune response in mice against sheep red blood cells by the plaque-forming cell (PFC/10e 6 spleen cells) method in experiment 1 at dose 12 mg/kg; type: functional; how it was run: as §3
# Mus musculus [22] = experiment: Effect on humoral immune response in mice against sheep red blood cells by the plaque-forming cell (PFC/10e6 spleen cells) method in experiment 7 at dose 12 mg/kg; type: functional
# How it was run: (§9)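 Male mice, 8–10 weeks old, CDF1 (Balb/c × DBA/2Cr) in experiment 7. Groups of four were immunized iv with 1 × 10^8 SRBC in PBS. After 24 h, compound was given sc in the inguinal region in saline or saline/1% Me2SO. Four days later, splenic hemolytic plaque-forming cells were counted by the Cunningham method and expressed per 10^6 spleen cells. Values are the mean of four mice ± SE.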
# Mus musculus [23] = experiment: Tested for increase in foot-pad thickness (mm) by its effect on cellular immune response in mice against sheep red blood cells by the DHR method in experiment 16 at dose 3 mg/kg; type: functional; how it was run: as §4
# Mus musculus [24] = experiment: Effect on humoral immune response in mice against sheep red blood cells by the plaque-forming cell (PFC/10e6 spleen cells) method in experiment 7 at dose 3 mg/kg; type: functional; how it was run: as §9
# [25] = as §5; type: ADME, organism-based; settings: mouse, in vivo, sc; how it was run: as §6
# [26] = as §7; type: ADME, organism-based; settings: mouse, in vivo; how it was run: as §6
# Mus musculus [27] = experiment: Effect on humoral immune response in mice against sheep red blood cells by the plaque-forming cell (PFC/10e6 spleen cells) method in experiment 6 at dose 12 mg/kg; type: functional; how it was run: as §3
# Mus musculus [28] = experiment: Effect on humoral immune response in mice against sheep red blood cells by the plaque-forming cell (PFC/10e6 spleen cells) method in experiment 8 at dose 12 mg/kg; type: functional; how it was run: as §3
# Mus musculus [29] = experiment: Effect on humoral immune response in mice against sheep red blood cells by the plaque-forming cell (PFC/10e6 spleen cells) method in experiment 4 at dose 12 mg/kg; type: functional; how it was run: as §3
# Mus musculus [30] = experiment: Effect on humoral immune response in mice against sheep red blood cells by the plaque-forming cell (PFC/10e6 spleen cells) method in experiment 8 at dose 3 mg/kg; type: functional; how it was run: as §3
# Mus musculus [31] = experiment: Effect on humoral immune response in mice against sheep red blood cells by the plaque-forming cell (PFC/10e6 spleen cells) method in experiment 6 at dose 3 mg/kg; type: functional; how it was run: as §3
# Mus musculus [32] = experiment: Effect on humoral immune response in mice against sheep red blood cells by the plaque-forming cell (PFC/10e6 spleen cells) method in experiment 4 at dose 3 mg/kg; type: functional; how it was run: as §3
smiles,measurement,setting,value
Fc1ccc2c(c1)CCC1C2N=C2SCCN21 (trans isomer),Increase in footpad thickness,Mus musculus [1],0.44 mm
same,PFC,Mus musculus [2],1620
same,PFC,Mus musculus [3],1970
same,Increase in footpad thickness,Mus musculus [4],0.44 mm
Clc1ccc2c(c1)CCC1C2N=C2SCCN21 (trans isomer),Increase in footpad thickness,Mus musculus [5],0.46 mm
same,PFC,Mus musculus [6],790
same,Increase in footpad thickness,Mus musculus [7],0.5 mm
same,PFC,Mus musculus [8],1530
c1ccc2c(c1)CCC1N=C3SCCN3C21 (trans isomer),Increase in footpad thickness,Mus musculus [9],0.43 mm
same,LD50,Mus musculus [10],190 mg/kg
same,LD50,Mus musculus [11],26 mg/kg
same,Increase in footpad thickness,Mus musculus [12],0.39 mm
same,PFC,Mus musculus [13],2580
same,PFC,Mus musculus [14],1110
same,PFC,Mus musculus [15],2440
same,Increase in footpad thickness,Mus musculus [16],0.27 mm
same,PFC,Mus musculus [17],960
c1ccc2c(c1)CCC1C2N=C2SCCN21 (trans isomer),Increase in footpad thickness,Mus musculus [18],0.57 mm
same,PFC,Mus musculus [19],1100
same,LD50,Mus musculus [10],320 mg/kg
same,LD50,Mus musculus [11],67 mg/kg
same,Increase in footpad thickness,Mus musculus [20],0.42 mm
same,PFC,Mus musculus [21],1500
Brc1ccc2c(c1)C1N=C3SCCN3C1CC2 (trans isomer),Increase in footpad thickness,Mus musculus [9],0.31 mm
same,PFC,Mus musculus [22],920
same,Increase in footpad thickness,Mus musculus [23],0.35 mm
same,PFC,Mus musculus [24],740
Fc1ccc2c(c1)CCC1N=C3SCCN3C21 (trans isomer),Increase in footpad thickness,Mus musculus [1],0.42 mm
same,PFC,Mus musculus [2],2070
same,PFC,Mus musculus [3],2550
same,Increase in footpad thickness,Mus musculus [4],0.42 mm
Clc1ccc2c(c1)CCC1N=C3SCCN3C21 (trans isomer),Increase in footpad thickness,Mus musculus [5],0.36 mm
same,PFC,Mus musculus [6],820
same,Increase in footpad thickness,Mus musculus [7],0.39 mm
same,PFC,Mus musculus [8],1060
c1ccc([C@H]2CN3CCSC3=N2)cc1 [LEVAMISOLE],PFC,Mus musculus [2],1870
same,PFC,Mus musculus [3],2820
same,LD50,[25],136 mg/kg
same,LD50,[26],15 mg/kg
same,PFC,Mus musculus [27],1330
same,PFC,Mus musculus [28],1200
same,PFC,Mus musculus [22],970
same,PFC,Mus musculus [29],1800
same,PFC,Mus musculus [6],1670
same,Increase in footpad thickness,Mus musculus [16],0.34 mm
same,PFC,Mus musculus [30],570
same,PFC,Mus musculus [31],1850
same,PFC,Mus musculus [32],1380
same,PFC,Mus musculus [24],1390
same,PFC,Mus musculus [8],1330
